Screens deposited in PubChem by several laboratories.
HIF act: HIF pathway transcriptional activation; AID 1910; 300,000 tested, 0.32% active; U2OS HRE-luciferase reporter, luminescence; normalized: DMSO 0%, desferrioxamine 100%; activation, % at 7.5 µM (by protocol);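 active = mean activation of at least 10% of the iron chelator positive control signal, with at least half of replicates also reaching 10%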
V-ATPase pH: alters yeast V-ATPase proton transport; S. cerevisiae, pHLuorin cytosolic pH fluorescence; response, % at 10 µM; 350,000 tested, 0.37% active; in the data active = response mostly above about 7.3%, no sharp cut-off; inactive = mostly below about 5.4%; note: actives read high
NRP1-CendR mod: NRP-1/CendR interaction modulation. inhibition, % at 25 µM. AID 602438. FAM-RPARPAR peptide binding to NRP-1, fluorescence polarization. 360,000 tested, 0.85% active. O14786;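 active = inhibition or corrected inhibition above about 18%, plus a signal ratio from 0.5 to 1.5, limit read from the data, passing the limit was not always enough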
Target sequence (O14786 whole entry, looked up): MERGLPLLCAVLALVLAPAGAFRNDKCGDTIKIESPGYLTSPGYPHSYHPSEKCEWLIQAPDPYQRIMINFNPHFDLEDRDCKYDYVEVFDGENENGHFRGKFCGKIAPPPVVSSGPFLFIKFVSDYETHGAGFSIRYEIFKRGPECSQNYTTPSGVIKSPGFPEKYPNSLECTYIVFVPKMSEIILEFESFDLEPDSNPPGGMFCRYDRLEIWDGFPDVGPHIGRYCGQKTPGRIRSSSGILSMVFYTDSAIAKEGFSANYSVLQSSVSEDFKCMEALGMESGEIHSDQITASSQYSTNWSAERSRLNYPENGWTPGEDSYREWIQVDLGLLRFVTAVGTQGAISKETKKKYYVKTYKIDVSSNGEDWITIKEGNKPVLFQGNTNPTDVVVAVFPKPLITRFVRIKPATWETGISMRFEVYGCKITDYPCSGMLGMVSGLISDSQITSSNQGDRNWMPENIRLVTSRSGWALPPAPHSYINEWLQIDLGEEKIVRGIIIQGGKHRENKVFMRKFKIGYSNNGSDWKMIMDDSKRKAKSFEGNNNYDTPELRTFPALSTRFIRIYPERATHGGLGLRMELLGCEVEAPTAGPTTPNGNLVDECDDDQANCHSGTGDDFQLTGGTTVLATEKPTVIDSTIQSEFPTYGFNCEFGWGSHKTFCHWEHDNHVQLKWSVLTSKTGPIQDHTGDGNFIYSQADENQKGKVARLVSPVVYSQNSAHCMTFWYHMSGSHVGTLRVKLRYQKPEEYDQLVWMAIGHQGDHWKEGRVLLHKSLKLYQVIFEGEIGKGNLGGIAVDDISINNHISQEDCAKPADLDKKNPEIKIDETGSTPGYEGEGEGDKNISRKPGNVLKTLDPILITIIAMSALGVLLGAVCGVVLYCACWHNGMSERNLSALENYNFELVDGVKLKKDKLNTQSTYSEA
AI-2 QS modul: Vibrio harveyi AI-2 quorum sensing modulation. Vibrio harveyi JMH597 AI-2 luminescence/OD600 ratio, 9 h; active compounds read low; strain lacks LuxN and CqsS sensors; 0 = neutral-control median. activity change, % at 7.5 µM. 300,000 tested, 0.4% active. AID 2094; in the data active = activity change below about -75%, passing the limit was not always enough;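 note: luminescence divided by OD600 gain over 9 h not by final OD600 alone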
T cruzi inh: T. cruzi replication inhibition; inhibition, % (no concentration beside the values); T. cruzi beta-gal in NIH3T3, luminescence, 90 h; 300,000 tested, 1.4% active;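 active = mean inhibition across valid replicates above about 55%, limit read from the data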;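 note: signal also drops with host cell toxicity which is not excluded here; higher percent means less beta-gal luminescence so fewer parasites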
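Assay system: NIH/3T3 host cells with β-galactosidase reporter T. cruzi; input: 5,000 host fibroblasts per well; compound: single 50 nL compound addition per well in DMSO; timing: ≥90 h infection period, 3 h prior cell attachment; measured by: GalScreen β-gal luminescence, detergent lysis, 60 min; evaluation: percent inhibition of parasite-derived β-gal signal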
Yeast superoxide: lowers age-related superoxide in aged yeast cells; S. cerevisiae aged cells, superoxide DHE fluorescence; active compounds read low; superoxide response (% of plate mean), % at 10 µM; 330,000 tested, 0.18% active;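 active = superoxide response under a set limit, about three screen SD below normal, cut at about 65% in these data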;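 note: yeast aged for seven days with compound at 30 °C before DHE staining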
VATPase regulator: regulators of yeast V-ATPase proton transport | 980 tested, 2% active | AID 602197 | S. cerevisiae pHLuorin cytosolic pH | response, % at 10 µM | shares compounds with V-ATPase pH; in the data active = response above about 24%
Each line names hits and unclear results; the compound was inactive in the other large screens (follow-up assays come after a bar, where shown). Rows were chosen to be rich in hits. Some 3% of all compounds tested hit in one or more screens of this group.

COc1ccc(CCNC(=O)COc2ccc(-c3ccc(C#N)cc3)cc2)cc1	none
COc1ccc(C(=O)COC(=O)/C=C/c2ccccc2[N+](=O)[O-])cc1	V-ATPase pH 14 (no result: HIF act, AI-2 QS modul, T cruzi inh) | VATPase regulator inactive
CCn1c(SCC(=O)Nc2nc3ccccc3s2)nnc1-c1ccc(Br)cc1	V-ATPase pH 15.4 | VATPase regulator inactive
Cc1cc(C)c(NC(=O)COc2nncc3ccccc23)c(C)c1	none
COc1cccc(C(N)=O)c1	V-ATPase pH 11 | VATPase regulator inactive
COc1ccc(CNS(=O)(=O)c2ccc(C3CNC(=O)C3)cc2)cc1 (centres undefined)	V-ATPase pH 12 (no result: HIF act) | VATPase regulator inactive
CCCCCn1nc(C(=O)N(CC(C)C)c2c(N)n(CCCC)c(=O)[nH]c2=O)c2ccccc2c1=O	V-ATPase pH 21.7 | VATPase regulator inactive
CCCNC(=O)c1cc(C2CCCCN2C(=O)c2cc(F)ccc2C)on1 (centres undefined)	none (no result: HIF act, V-ATPase pH, AI-2 QS modul, T cruzi inh, Yeast superoxide)
CCOC(=O)c1[nH]ncc1CN1CCC(Cc2ccccc2)(C(=O)OCC)CC1	none
COc1ccc(CCN2C(=O)C3C4CC(C5C(C(N)=O)=NOC45)C3C2=O)cc1OC (centres undefined)	V-ATPase pH 15.4 | VATPase regulator inactive
COc1ccccc1CN1CC(C(=O)NCCCc2ccc(F)cc2)CCC1=O (centres undefined)	V-ATPase pH 12.6 | VATPase regulator inactive
O=C1C2C3C=CC(CC3)C2C(=O)N1/N=C/c1c(O)ccc2ccccc12 (centres undefined)	V-ATPase pH 7.5 | VATPase regulator inactive
CCCC(=O)Nc1ccc(C(=O)Nc2cccc(OC)c2)cc1	V-ATPase pH 9.7 | VATPase regulator inactive
Cc1ccc(C(=O)NNC(=O)CCC(=O)Nc2cc(C)on2)cc1	none
CCCCNC(=O)c1ccc(C)c(NC(=O)C2=C(C)OCCS2)c1	none
CCn1nnc(NC(=O)c2ccc(-c3ccc(Cl)cc3)o2)n1	V-ATPase pH 7.1 | VATPase regulator inactive
O=C(c1ccncc1)N1CCN(S(=O)(=O)c2ccc(OC(F)(F)F)cc2)CC1	none (no result: HIF act, AI-2 QS modul, T cruzi inh)
CNC(=O)CSc1cnc2ccccc2n1	none
CCNC(=S)Nc1ccc(-c2nc3ccccc3[nH]2)cc1	none
COc1ccc(N(CC(=O)NCC2CCCO2)S(=O)(=O)c2c(C)noc2C)cc1 (centres undefined)	none
CN(C)c1cccc(NC2=CC(=[N+]3CCOCC3)CC(C)(C)C2)c1	none
O=[N+]([O-])c1cccnc1N1CCC(c2cc(-c3ccc(Cl)cc3Cl)n[nH]2)CC1	none
Cc1ccc(-n2ccc(-c3nn(-c4ccccc4)ccc3=O)n2)cc1	none
CCOc1ccc2nc(NC(=O)c3ccc(C)o3)sc2c1	none
O=S(=O)(c1ccccc1)N(CC(O)Cn1c2ccccc2c2ccccc21)c1ccccc1 (centres undefined)	V-ATPase pH 7.8 | VATPase regulator inactive
Cc1cccc(C(=O)NCC(=O)N2CCN(c3ccccn3)CC2)c1	none (no result: HIF act, AI-2 QS modul, T cruzi inh)
COc1ccccc1/C=N/NC(=O)c1c(-c2ccccc2)noc1C	none
Cn1c(SCC(=O)Nc2ccccc2)nc(O)cc1=O	V-ATPase pH 8.9 (no result: HIF act, T cruzi inh) | VATPase regulator inactive
CCCCCCCCNC(=O)c1cccnc1SCC(=O)Nc1ccccc1OC	V-ATPase pH 15.7 | VATPase regulator inactive
COC/C=C/C1=CC2=CC(=O)C(C)(OC(=O)c3cnc4ccccc4n3)C(=O)C2=CN1c1ccc(CO)cc1 (centres undefined)	none (no result: V-ATPase pH, NRP1-CendR mod)
CCOC(=O)c1[nH]c2ccccc2c1NC(=O)c1nonc1C	none | VATPase regulator inactive
CCOc1ccc(Nc2cc(=O)[nH]c(=O)[nH]2)cc1	none
NS(=O)(=O)c1ccc(NN=C2CCN(Cc3ccccc3)CC2)c([N+](=O)[O-])c1	V-ATPase pH 16.1 | VATPase regulator inactive
COc1ccc(S(=O)(=O)N(CC(=O)N2CCN(C)CC2)c2ccc(C)cc2)cc1OC	V-ATPase pH 11.5 | VATPase regulator inactive
COc1ccc(C/C(C)=N/NC(=O)c2ccc(Cl)cc2)cc1	V-ATPase pH 105 | VATPase regulator inactive
O=c1cc(O)c2sc3nc(-c4ccccc4)cc(C(F)(F)F)c3c2[nH]1	none
COc1cc(/C=N/NC2=NC(C)(C)Cc3ccccc32)cc(OC)c1OC	V-ATPase pH 8.2 | VATPase regulator inactive
CN(C)CCNc1oc(-c2ccccc2F)nc1C#N	none
CN(C)/C=C(\C(=O)c1ccccc1)c1nnnn1-c1ccc(F)cc1	V-ATPase pH 21 | VATPase regulator inactive
Cc1ccc2nc(-c3cccs3)oc(=O)c2c1	none
O=S(=O)(O)c1cc(O)ccc1O	V-ATPase pH 15.1 (no result: HIF act, AI-2 QS modul, T cruzi inh) | VATPase regulator inactive
N#C/C(=C\c1ccco1)C(=O)Nc1ccc(S(N)(=O)=O)cc1	V-ATPase pH 8.6 | VATPase regulator inactive
Cc1ccc(S(=O)(=O)CC(=O)c2ccc([N+](=O)[O-])cc2)cc1	none
COc1ccccc1/C=C/CN1CCC(n2nccc2NC(=O)CCc2ccccc2)CC1	none
CC1(C)CC(=O)C(C(C2=C(O)CC(C)(C)CC2=O)c2cccs2)C(=O)C1 (centres undefined)	V-ATPase pH 11 | VATPase regulator 35
Cc1cc(=O)[nH]n(CCO)c1=O	V-ATPase pH 13 | VATPase regulator inactive
Cc1cccc2cc(C(c3nnnn3C(C)(C)C)N(Cc3ccco3)CC3CCCO3)c(=O)[nH]c12 (centres undefined)	none
CN(C)c1ncnc2c1ncn2C1OC(CO)C(O)C1O (centres undefined)	T cruzi inh inconclusive
Cc1ccc(-c2cc(C(=O)N/N=C/c3c(C)nn(C)c3C)c3ccccc3n2)cc1C	V-ATPase pH 12 | VATPase regulator inactive
C=CCN(c1ccccc1)S(=O)(=O)c1cccc(C(=O)Nc2nnc(SCC)s2)c1	V-ATPase pH 11 | VATPase regulator inactive
O=C1CN(C(=O)CSc2nc3ccccc3c(=O)n2CC2CCCO2)c2ccccc2N1 (centres undefined)	V-ATPase pH 11 | VATPase regulator inactive
O=C(O)C1CCC1C(=O)Nc1nc(-c2ccc(Cl)s2)cs1 (centres undefined)	V-ATPase pH 12.4 | VATPase regulator inactive
O=C1/C(=C/c2ccncc2)N=C2CCCCCN12	none
O=C(Nc1ccc(Nc2ccccc2)cc1)C1CC1	V-ATPase pH 7.5 | VATPase regulator inactive
COc1ccc(N2CCN(C(=O)c3cn(C)c(=O)c4c3c3ccccc3n4C)CC2)cc1	none
COc1ccc(CC(=O)OC(C)C(=O)c2ccc(C)cc2)cc1 (centres undefined)	V-ATPase pH 8.3 | VATPase regulator inactive
